Assay results: ChEMBL document CHEMBL1146887 (J Med Chem, 2006)
Activity calls are given as the source filed them. The calls are words filed in the database; no cut-off is given here. Where a SMILES comes first, the peptide text is derived from it. [ ]: non-standard residue; d: D form. The star is where a group is joined. Tyr(Nα,Nα-allyl2) = C=CCN(CC=C)[C@@H](Cc1ccc(O)cc1)C(=O)*; Aib = CC(C)(N)C(=O)O

Assays:
[1] = molecular target: T1, Delta-type opioid receptor (Homo sapiens, UniProt P41143); experiment: Inverse agonist activity at human cloned delta opioid receptor expressed in CHO cells assessed as […] [35S]GTP-gamma-S binding in presence of 1 uM GDP; format: functional, cell-based
[2] = molecular target: T1, Delta-type opioid receptor; experiment: Agonist activity at delta opioid receptor at 31.6 uM; format: functional
[3] = molecular target: T1, Delta-type opioid receptor; experiment: Inverse agonist activity at human cloned delta opioid receptor expressed in CHO cells assessed as […] [35S]GTP-gamma-S binding in presence of 1 uM GDP relative to control; format: functional, cell-based; design: scale not given: the % may be the effect or the level left
[4] = molecular target: Kappa-type opioid receptor (Homo sapiens) (UniProt P41145); experiment: Intrinsic activity at kappa opioid receptor in presence of 1 uM GDP; format: functional
[5] = molecular target: Mu-type opioid receptor (Homo sapiens) (UniProt P35372); experiment: Antagonist activity at human cloned mu opioid receptor expressed in CHO cells assessed as inhibition of DAMGO-stimulated [35S]GTP-gamma-S binding in presence of 10 uM GDP; format: functional, cell-based
How it was run: (§1)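 Membranes of CHO cells expressing cloned human receptor (0.4-0.6 pmol/mg), 20-40 µg protein, with 0.5 nM [³⁵S]GTPγS, 10 µM GDP final, 1% DMSO, in 20 mM Hepes pH 7.4, 100 mM NaCl, 10 mM MgCl₂; 1 h room temperature. Agonist curves (seven concentrations, 0.32-32 000 nM) ± one test concentration (µ 3-300, δ 1-50, κ 50-300 nM). Filtration over GF/B, scintillation counting; Ke as mean ± SE, ≥3 experiments.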

[6] = molecular target: Mu-type opioid receptor (Homo sapiens) (UniProt P35372); experiment: Intrinsic activity at mu opioid receptor in presence of 1 uM GDP; format: functional
[7] = molecular target: Kappa-type opioid receptor (Homo sapiens) (UniProt P41145); experiment: Antagonist activity at human cloned kappa opioid receptor expressed in CHO cells assessed as inhibition of U69593-stimulated [35S]GTPgammaS binding in presence of 10 uM GDP; format: functional, cell-based; how it was run: as §1
[8] = molecular target: T1, Delta-type opioid receptor; experiment: Antagonist activity at human cloned delta opioid receptor expressed in CHO cells assessed as inhibition of DPDPE-stimulated [35S]GTP-gamma-S binding in presence of 10 uM GDP; format: functional, cell-based; how it was run: as §1
[9] = molecular target: Opioid receptors; mu & delta (Homo sapiens) (UniProt P41143+P35372); experiment: Selectivity for human cloned delta opioid receptor over mu opioid receptor; format: protein assay
How it was run: (§2)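 Ratios of Ke values from [³⁵S]GTPγS antagonism assays at cloned human µ, δ and κ receptors in CHO membranes, each run with 10 µM GDP final against DAMGO, DPDPE or U69593 agonist curves.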

[10] = molecular target: Opioid receptors; delta & kappa (Homo sapiens) (UniProt P41145+P41143); experiment: Selectivity for human cloned delta opioid receptor over kappa opioid receptor; format: protein assay; how it was run: as §2
Sequence of Opioid receptors; delta & kappa (Homo sapiens) (P41143 whole entry, looked up): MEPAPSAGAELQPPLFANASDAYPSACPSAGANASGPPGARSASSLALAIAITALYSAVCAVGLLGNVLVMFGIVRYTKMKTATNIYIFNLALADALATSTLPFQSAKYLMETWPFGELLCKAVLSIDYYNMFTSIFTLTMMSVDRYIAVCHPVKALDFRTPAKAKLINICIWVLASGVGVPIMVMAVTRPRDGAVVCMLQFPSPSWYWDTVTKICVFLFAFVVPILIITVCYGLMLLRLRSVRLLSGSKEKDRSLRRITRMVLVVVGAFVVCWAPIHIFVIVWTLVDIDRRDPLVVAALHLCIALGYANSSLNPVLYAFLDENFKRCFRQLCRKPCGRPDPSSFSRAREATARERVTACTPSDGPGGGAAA
Sequence of Opioid receptors; delta & kappa (Homo sapiens) (P41145 whole entry, looked up): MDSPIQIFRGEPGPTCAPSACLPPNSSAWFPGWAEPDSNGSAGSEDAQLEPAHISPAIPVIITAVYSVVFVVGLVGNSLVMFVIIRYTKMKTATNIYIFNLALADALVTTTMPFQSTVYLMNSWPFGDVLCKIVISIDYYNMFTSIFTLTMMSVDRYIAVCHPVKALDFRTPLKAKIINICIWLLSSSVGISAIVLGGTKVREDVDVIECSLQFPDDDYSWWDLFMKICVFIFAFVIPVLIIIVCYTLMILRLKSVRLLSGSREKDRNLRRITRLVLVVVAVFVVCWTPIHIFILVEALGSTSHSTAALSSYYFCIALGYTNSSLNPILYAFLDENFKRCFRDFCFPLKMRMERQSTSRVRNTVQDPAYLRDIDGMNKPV

T1 sequence (P41143 whole entry): as the sequence (P41143 whole entry, looked up) above
Sequence of Mu-type opioid receptor (Homo sapiens) (P35372 whole entry): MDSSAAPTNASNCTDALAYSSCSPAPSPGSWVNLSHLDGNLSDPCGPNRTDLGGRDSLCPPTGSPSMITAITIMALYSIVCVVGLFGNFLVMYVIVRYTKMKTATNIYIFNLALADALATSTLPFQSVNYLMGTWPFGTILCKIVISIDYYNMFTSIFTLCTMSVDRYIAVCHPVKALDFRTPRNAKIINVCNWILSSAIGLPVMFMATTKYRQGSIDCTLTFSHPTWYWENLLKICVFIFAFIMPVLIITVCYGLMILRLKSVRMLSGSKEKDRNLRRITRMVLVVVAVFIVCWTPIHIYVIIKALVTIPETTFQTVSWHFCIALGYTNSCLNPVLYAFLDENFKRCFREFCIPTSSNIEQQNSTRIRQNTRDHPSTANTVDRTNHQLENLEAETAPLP
Sequence of Opioid receptors; mu & delta (Homo sapiens) (P35372 whole entry, looked up): as the sequence (P35372 whole entry) above
Sequence of Opioid receptors; mu & delta (Homo sapiens) (P41143 whole entry, looked up): as the sequence (P41143 whole entry, looked up) above
Sequence of Kappa-type opioid receptor (Homo sapiens) (P41145 whole entry): as the sequence (P41145 whole entry, looked up) above

Structure (SMILES) | IC50 [1] [nM] | Activity [2] | Activity [3] [%] | Activity [4] | Ke [5] [nM] | Activity [6] | Ke [7] [nM] | Ke [8] [nM] | Ratio Ke [9] | Ratio Ke [10]
CCC(CC)(C(=O)N[C@@H]1C[C@@H]2C[C@](c3cccc(O)c3)(C1)[C@@H](C)CN2CCCc1ccccc1)c1ccccc1 | 1.8 | inactive | 61 | inactive | 11.7 | inactive | 14.6 | 0.2 | 59 | 74
COc1ccc(C2(C(=O)N[C@@H]3C[C@@H]4C[C@](c5cccc(O)c5)(C3)[C@@H](C)CN4CCCc3ccccc3)CCCC2)cc1 | 0.48 | inactive | 72 | inactive | 12 | inactive | 2.43 | 0.67 | 18 | 3.6
C[C@H]1CN(C/C=C/c2ccccc2)[C@@H]2C[C@@H](NC(=O)C(C)(C)c3ccccc3)C[C@@]1(c1cccc(O)c1)C2 | 0.72 | inactive | 78 | inactive | 1.9 | inactive | 15.8 | 0.81 | 2.4 | 20
C[C@H]1CN(CCCc2ccccc2)[C@@H]2C[C@@H](NC(=O)C3(c4cccs4)CCCC3)C[C@@]1(c1cccc(O)c1)C2 | 0.8 | inactive | 54 | inactive | 2.19 | inactive | 24 | 0.31 | 7.1 | 77
C[C@H]1CN(CCCc2ccccc2)[C@@H]2C[C@@H](NC(=O)C3(c4ccsc4)CCCC3)C[C@@]1(c1cccc(O)c1)C2 | 0.45 | inactive | 86 | inactive | 2.07 | inactive | 7.77 | 0.24 | 8.8 | 33
C[C@@H](C(=O)N[C@@H]1C[C@@H]2C[C@](c3cccc(O)c3)(C1)[C@@H](C)CN2CCCc1ccccc1)c1ccccc1 | 0.15 | inactive | 78 | inactive | 9.6 | inactive | 8.1 | 0.14 | 69 | 58
C[C@H]1CN(CCCc2ccccc2)[C@@H]2C[C@@H](NC(=O)C3(c4ccc(F)cc4)CCCC3)C[C@@]1(c1cccc(O)c1)C2 | 0.45 | inactive | 72 | inactive | 9.1 | inactive | 4.5 | 0.26 | 35 | 17
C[C@H]1CN(C)[C@@H]2C[C@@H](NC(=O)C3(c4ccccc4)CCCC3)C[C@@]1(c1cccc(O)c1)C2 | 95 | inactive | 79 | inactive | 43.2 | inactive | 61 | 76.8 | 0.6 | 0.8
C[C@H]1CN(CCOc2ccccc2)[C@@H]2C[C@@H](NC(=O)C(C)(C)c3ccccc3)C[C@@]1(c1cccc(O)c1)C2 | 1.4 | inactive | 83 | inactive | 11.4 | inactive | 96.3 | 0.87 | 13 | 111
C=CCN(CC=C)[C@@H](Cc1ccc(O)cc1)C(=O)NC(C)(C)C(=O)NC(C)(C)C(=O)N[C@@H](Cc1ccccc1)C(=O)N[C@@H](CC(C)C)C(=O)O ({Tyr(Nα,Nα-allyl2)}-[Aib][Aib]FL-OH) | 83 | inactive | 75 | inactive | – | inactive | – | – | 5.3 | 43
C[C@H]1CN(CCCc2ccccc2)[C@@H]2C[C@@H](NC(=O)C3(c4ccccc4)CCCCCC3)C[C@@]1(c1cccc(O)c1)C2 | 0.39 | inactive | 70 | inactive | 24.4 | inactive | 17.5 | 0.26 | 93 | 67
C[C@H]1CN(CCCc2ccccc2)[C@@H]2C[C@@H](NC(=O)C3(c4ccc5ccccc5c4)CCCC3)C[C@@]1(c1cccc(O)c1)C2 | 7.7 | inactive | 69 | inactive | 35 | inactive | 56.1 | 0.75 | 47 | 75
CC1CN(CCCc2ccccc2)[C@@H]2C[C@@H](NC(=O)C3(c4ccccc4)CCCC3)C[C@@]1(c1cccc(O)c1)C2 (single isomer, unassigned; (+)) | 1.8 | inactive | 70 | inactive | 8.7 | inactive | 17.9 | 0.15 | 58 | 119
C[C@H]1CN(CCCc2ccccc2)[C@@H]2C[C@@H](NC(=O)C3(c4cccc5ccccc45)CCCC3)C[C@@]1(c1cccc(O)c1)C2 | 16 | inactive | 46 | inactive | 27.2 | inactive | 43.6 | 1.42 | 19 | 31
C[C@H]1CN(CCCc2ccccc2)[C@@H]2C[C@@H](NC(=O)C3(c4ccccc4)CCC3)C[C@@]1(c1cccc(O)c1)C2 | 0.42 | inactive | 65 | inactive | 10.6 | inactive | 16 | 0.17 | 62 | 94
Oc1ccc2c3c1O[C@H]1c4[nH]c5ccccc5c4C[C@@]4(O)[C@@H](C2)N(CC2CC2)CC[C@]314 | – | inactive | – | inactive | – | inactive | – | – | 157 | 77
Cc1ccccc1/C=C/CN1C[C@H](C)[C@@]2(c3cccc(O)c3)C[C@H](NC(=O)C(C)(C)c3ccccc3)C[C@@H]1C2 | 0.12 | inactive | 70 | inactive | 1.02 | inactive | 6.7 | 0.47 | 2.2 | 14
C[C@H]1CN(CCCc2ccccc2)[C@@H]2C[C@@H](NC(=O)C3(c4ccccc4)CCCCC3)C[C@@]1(c1cccc(O)c1)C2 | 0.68 | inactive | 65 | inactive | 22.8 | inactive | 10.2 | 0.34 | 67 | 30
C[C@H]1CN(CCCc2ccccc2)[C@@H]2C[C@@H](NC(=O)C(C)(C)c3ccccc3)C[C@@]1(c1cccc(O)c1)C2 | 0.4 | inactive | 64 | inactive | 10.3 | inactive | 13.2 | 0.1 | 103 | 132
Cc1ccccc1/C=C/CN1C[C@H](C)[C@@]2(c3cccc(O)c3)C[C@H](NC(=O)C3(c4ccccc4)CCCC3)C[C@@H]1C2 | 0.5 | inactive | 70 | inactive | 2.51 | inactive | 5.6 | 0.33 | 7.6 | 22
